1 compound from ChEMBL document CHEMBL3576822 (J Med Chem, 2015) can be followed below.

Test [1] has as its target T1, Growth hormone secretagogue receptor type 1 (Homo sapiens, UniProt Q92847). As to the kind of experiment: Inverse agonist activity at human GHSR1a receptor expressed in COS-7 cells assessed as inositol phosphate accumulation after 2 hrs by anion exchange chromatography. The class given is functional, cell-based.
For test [2], the target named is T1, Growth hormone secretagogue receptor type 1. Nature of the test: Inverse agonist activity at human GHSR1a receptor expressed in COS-7 cells assessed as inositol phosphate accumulation after 2 hrs by anion exchange chromatography relative to control. The class given is functional, cell-based.
In test [3] the target is T2, Neuropeptide Y receptor type 2 (Homo sapiens, UniProt P49146).
T2 sequence (P49146 whole entry): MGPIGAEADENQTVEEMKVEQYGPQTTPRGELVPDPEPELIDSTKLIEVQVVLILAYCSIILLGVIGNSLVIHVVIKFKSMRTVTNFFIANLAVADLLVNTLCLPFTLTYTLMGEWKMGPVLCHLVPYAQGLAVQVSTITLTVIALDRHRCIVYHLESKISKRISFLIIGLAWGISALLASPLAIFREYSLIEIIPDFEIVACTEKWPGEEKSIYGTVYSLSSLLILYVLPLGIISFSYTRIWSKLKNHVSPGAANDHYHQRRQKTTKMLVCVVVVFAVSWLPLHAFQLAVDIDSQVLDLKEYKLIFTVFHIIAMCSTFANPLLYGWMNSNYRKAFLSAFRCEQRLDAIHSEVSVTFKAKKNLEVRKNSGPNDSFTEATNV
As to the kind of experiment: Agonist activity at human neuropeptide Y Y2 receptor expressed in COS-7 cells cotransfected with chimeric Gi/q protein assessed as inositol phosphate accumulation after 2 hrs by anion exchange chromatography. The class given is functional, cell-based. In short, it runs like this:
(§1)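 Inositol phosphate turnover in COS-7 cells stably co-expressing human Y2 receptor and chimeric Gi/q protein; concentration-response curves, responses as % of maximum Y2 activity; SEM over two biological replicates.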

For test [4], the target named is T3, Neuropeptide Y receptor type 2 (Homo sapiens) (UniProt P49146).
T3 sequence (whole entry): T2 sequence (P49146 whole entry)
As to the kind of experiment: Agonist activity at human neuropeptide Y Y2 receptor expressed in COS-7 cells cotransfected with chimeric Gi/q protein assessed as inositol phosphate accumulation after 2 hrs by anion exchange chromatography relative to control. Format: functional, cell-based. A digest of the protocol:
as §1

Test [5] has as its target T1, Growth hormone secretagogue receptor type 1. Nature of the test: Displacement of [125I]ghrelin from human eYFP-fused ghrelin receptor expressed in COS7 cells after 75 mins by competitive receptor binding assay. The class given is cell-based, COS-7. In general terms: Displacement assays read how much labelled ligand stays bound in the presence of the test substance.

In test [6] the target is T2, Neuropeptide Y receptor type 2. As to the kind of experiment: Displacement of [125I]PYY from human neuropeptide Y Y2 receptor expressed in HEK293 cells cotransfected with eYFP fusion protein after 2 hrs by competitive receptor binding assay. Format: cell-based. In short, it runs like this:
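Competitive binding against 125I-PYY in HEK-293 cells stably expressing human Y2 receptor; concentration-response curves.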

Test [7] has as its target T4, Neuropeptide Y receptor type 1 (Homo sapiens) (UniProt P25929).
T4 sequence (whole entry): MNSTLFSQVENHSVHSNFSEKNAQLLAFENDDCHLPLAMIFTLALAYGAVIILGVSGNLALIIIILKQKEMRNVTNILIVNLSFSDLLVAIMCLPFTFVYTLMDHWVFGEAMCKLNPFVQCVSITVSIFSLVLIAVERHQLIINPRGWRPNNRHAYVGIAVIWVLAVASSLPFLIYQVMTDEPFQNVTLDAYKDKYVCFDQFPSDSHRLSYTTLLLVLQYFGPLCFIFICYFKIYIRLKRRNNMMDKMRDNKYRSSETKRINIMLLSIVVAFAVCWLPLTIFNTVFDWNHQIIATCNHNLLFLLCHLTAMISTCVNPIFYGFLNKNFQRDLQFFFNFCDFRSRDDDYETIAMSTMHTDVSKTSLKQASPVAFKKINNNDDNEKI
As to the kind of experiment: Agonist activity at human neuropeptide Y Y1 receptor expressed in COS-7 cells cotransfected with chimeric Gi/q protein assessed as inositol phosphate accumulation at 1 uM after 2 hrs by anion exchange chromatography. Format: functional, cell-based. In short, it runs like this:
(§2)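 COS-7 cells stably co-expressing the corresponding human Y receptor plus a chimeric Gi/q protein; single high concentration tested in inositol phosphate accumulation; response as % of NPY response at each receptor; SEM over two biological replicates.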

The target in test [8] is Neuropeptide Y receptor type 4 (Homo sapiens) (UniProt P50391). Nature of the test: Agonist activity at human neuropeptide Y Y4 receptor expressed in COS-7 cells cotransfected with chimeric Gi/q protein assessed as inositol phosphate accumulation at 1 uM after 2 hrs by anion exchange chromatography. Format: functional, cell-based. A digest of the protocol: as §2
For test [9], the target named is T5, Neuropeptide Y receptor type 5 (Homo sapiens) (UniProt Q15761).
T5 sequence (whole entry): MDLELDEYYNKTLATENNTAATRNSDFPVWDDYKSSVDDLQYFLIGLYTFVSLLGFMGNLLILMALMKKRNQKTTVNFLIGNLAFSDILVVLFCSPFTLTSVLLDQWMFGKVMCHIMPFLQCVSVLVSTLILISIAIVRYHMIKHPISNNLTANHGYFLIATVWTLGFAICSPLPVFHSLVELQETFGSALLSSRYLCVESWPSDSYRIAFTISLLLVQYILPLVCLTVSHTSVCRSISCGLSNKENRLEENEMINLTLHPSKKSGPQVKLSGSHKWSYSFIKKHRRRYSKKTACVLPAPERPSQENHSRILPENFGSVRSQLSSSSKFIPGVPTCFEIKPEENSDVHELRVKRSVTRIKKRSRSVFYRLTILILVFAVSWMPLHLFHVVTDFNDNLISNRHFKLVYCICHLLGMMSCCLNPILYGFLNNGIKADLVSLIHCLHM
Nature of the test: Agonist activity at human neuropeptide Y Y5 receptor expressed in COS-7 cells cotransfected with chimeric Gi/q protein assessed as inositol phosphate accumulation at 1 uM after 2 hrs by anion exchange chromatography. The class given is functional, cell-based. In short, it runs like this: as §2

In test [10] the test system is Mus musculus. Nature of the test: Effect on food intake in diet-induced obese C57BL/6JRj mouse at 500 nM/kg, sc. The class given is functional, organism-based. A digest of the protocol:
(§3)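 Freely fed diet-induced obese mice, saline control group; single acute dose, SC at 500 nM/kg or IP at 50, 100 or 250 nM/kg; cumulative food intake and body weight recorded.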

Test [11] concerns Mus musculus. As to the kind of experiment: Effect on body weight in diet-induced obese C57BL/6JRj mouse at 500 nM/kg, sc. Format: functional, organism-based. In short, it runs like this:
as §3

In test [12] the test system is Mus musculus. As to the kind of experiment: Effect on food intake in diet-induced obese C57BL/6JRj mouse at 50 to 250 nM/kg, ip. Format: functional, organism-based. A digest of the protocol: as §3
Test [13] deals with Mus musculus. Nature of the test: Effect on body weight in diet-induced obese C57BL/6JRj mouse at 50 to 250 nM/kg, ip. Format: functional, organism-based. A digest of the protocol: as §3
In test [14] the test system is Mus musculus. As to the kind of experiment: Effect on food intake in diet-induced obese C57BL/6JRj mouse at 100 nM/kg, ip administered daily for 10 days. Format: functional, organism-based. In short, it runs like this:
(§4)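 Freely fed diet-induced obese mice randomized to groups, saline as control; daily IP injection at 100 nM/kg for 10 days; cumulative food intake and body weight tracked in parallel; drug-by-time interaction analysed by repeated-measures ANOVA.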

Test [15] concerns Mus musculus. As to the kind of experiment: Effect on body weight in diet-induced obese C57BL/6JRj mouse at 100 nM/kg, ip administered daily for 10 days. Format: functional, organism-based. A digest of the protocol: as §4
The subject of test [16] is Mus musculus. Nature of the test: Decrease in food intake in diet-induced obese C57BL/6JRj mouse at 0.25 nM/h, sc administered via osmotic minipumps daily for 14 days. The class given is functional, organism-based.
Test [17] has as its system Mus musculus. Nature of the test: Effect on body weight in diet-induced obese C57BL/6JRj mouse at 0.25 nM/h, sc administered via osmotic minipumps daily for 14 days. Format: functional, organism-based.

Active and inactive are the calls of the source. The calls are words filed in the database; no cut-off is given here. Some results are limits rather than exact numbers.

T1 sequence (Q92847 whole entry): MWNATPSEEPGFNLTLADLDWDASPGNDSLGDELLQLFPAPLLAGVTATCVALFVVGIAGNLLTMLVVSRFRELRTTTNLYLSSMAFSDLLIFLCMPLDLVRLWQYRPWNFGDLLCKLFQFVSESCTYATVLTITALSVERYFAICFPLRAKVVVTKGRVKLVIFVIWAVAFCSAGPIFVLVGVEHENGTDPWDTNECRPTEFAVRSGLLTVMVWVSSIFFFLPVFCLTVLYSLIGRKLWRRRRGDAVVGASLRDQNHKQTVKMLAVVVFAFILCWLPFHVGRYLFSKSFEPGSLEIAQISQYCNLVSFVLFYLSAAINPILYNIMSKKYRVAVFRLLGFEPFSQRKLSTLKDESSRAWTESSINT
Chain of Neuropeptide Y receptor type 4 (Homo sapiens) (P50391 whole entry): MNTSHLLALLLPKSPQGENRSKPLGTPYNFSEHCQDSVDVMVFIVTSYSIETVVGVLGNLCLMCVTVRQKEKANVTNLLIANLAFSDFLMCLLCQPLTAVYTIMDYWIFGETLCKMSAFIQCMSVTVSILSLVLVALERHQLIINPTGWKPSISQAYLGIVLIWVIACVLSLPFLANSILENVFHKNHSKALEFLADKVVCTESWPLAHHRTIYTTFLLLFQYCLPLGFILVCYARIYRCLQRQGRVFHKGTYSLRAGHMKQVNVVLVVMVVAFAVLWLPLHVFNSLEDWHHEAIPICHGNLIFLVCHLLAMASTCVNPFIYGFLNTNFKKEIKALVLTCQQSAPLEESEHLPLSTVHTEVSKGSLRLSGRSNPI

Take `CC(=O)NC(CNC(=O)CCC(=O)N[C@@H](CCCCN)C(=O)N[C@H](Cc1cccc2ccccc12)C(=O)N[C@@H](Cc1ccccc1)C(=O)N[C@H](Cc1c[nH]c2ccccc12)C(=O)N[C@@H](CC(C)C)C(=O)N[C@@H](CC(C)C)C(N)=O)C(=O)N[C@@H](CC(C)C)C(=O)N[C@@H](CCCNC(=N)N)C(=O)N[C@@H](Cc1cnc[nH]1)C(=O)N[C@@H](Cc1ccc(O)cc1)C(=O)N[C@@H](CC(C)C)C(=O)N[C@@H](CC(N)=O)C(=O)N[C@@H](CC(C)C)C(=O)N[C@@H](CC(C)C)C(=O)N[C@H](C(=O)N[C@@H](CCCNC(=N)N)C(=O)N[C@@H](CCC(N)=O)C(=O)N[C@@H](CCCNC(=N)N)C(=O)N[C@@H](Cc1ccc(O)cc1)C(N)=O)[C@@H](C)O` (some centres not stated): the EC50 turned out to be 0.0417 µM in [1] and 0.0032 µM in [3]. The Efficacy in test [2] was 82%; in test [4], 84%; in [7], less than 25%; in test [8], less than 25%; in test [9], 33%. Further, the values for the IC50 in test [5] and in test [6] were 0.0971 µM and 0.0614 µM, respectively. Also, the result in the test with Mus musculus [10], with Mus musculus [11], with Mus musculus [12], in the test on Mus musculus [13], with Mus musculus [14] and with Mus musculus [15] was inactive. Moreover, in the test with Mus musculus [17], the outcome was inactive. For the same compound, in the test with Mus musculus [16], the inhibition result is “Active”.

In general, EC50 refers to the concentration giving half of the maximal effect. The IC50 is the concentration needed to halve the response being measured.
